# Results collected from several papers.
# Compare with care: the assays were run in different laboratories.
# Target: Serine/threonine-protein kinase D1 (PRKD1, Homo sapiens, UniProt Q15139)
# Residues used in one study (Q15139 1-912): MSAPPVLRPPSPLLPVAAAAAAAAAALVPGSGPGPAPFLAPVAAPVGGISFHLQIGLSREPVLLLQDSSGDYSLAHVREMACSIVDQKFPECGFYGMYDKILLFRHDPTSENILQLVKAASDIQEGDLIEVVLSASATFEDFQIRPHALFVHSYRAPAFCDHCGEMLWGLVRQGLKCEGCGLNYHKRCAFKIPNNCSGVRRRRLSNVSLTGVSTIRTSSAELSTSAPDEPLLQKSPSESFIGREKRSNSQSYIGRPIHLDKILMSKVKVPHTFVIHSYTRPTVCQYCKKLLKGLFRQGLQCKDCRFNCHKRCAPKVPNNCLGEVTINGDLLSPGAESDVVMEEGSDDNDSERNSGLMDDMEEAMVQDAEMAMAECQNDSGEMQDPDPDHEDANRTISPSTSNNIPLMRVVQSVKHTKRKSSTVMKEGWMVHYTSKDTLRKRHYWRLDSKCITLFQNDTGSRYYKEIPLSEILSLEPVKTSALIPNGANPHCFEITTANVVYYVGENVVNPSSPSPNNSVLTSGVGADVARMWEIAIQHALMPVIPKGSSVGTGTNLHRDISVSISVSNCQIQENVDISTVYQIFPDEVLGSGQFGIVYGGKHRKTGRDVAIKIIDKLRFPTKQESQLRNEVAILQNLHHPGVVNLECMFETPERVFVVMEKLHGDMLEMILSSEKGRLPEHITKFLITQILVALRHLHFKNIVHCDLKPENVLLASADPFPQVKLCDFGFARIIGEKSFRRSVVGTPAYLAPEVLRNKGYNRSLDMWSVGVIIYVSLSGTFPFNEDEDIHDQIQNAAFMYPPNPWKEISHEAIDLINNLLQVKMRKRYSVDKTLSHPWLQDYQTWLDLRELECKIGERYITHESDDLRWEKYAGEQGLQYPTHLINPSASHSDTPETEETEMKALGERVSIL
SMILES,read-out,mode,technique,concentration,measurement,result
Cc1nn(C)cc1-c1nc2c(N3CCN(Cc4ccc(Cl)cc4)CC3)c(Cl)cnc2[nH]1,binding,,competition with immobilised ligand,1 µM,remaining binding,100%
Cn1cc(-c2cccc(N3CCc4c(sc5c4CC(C)(C)C5)C3=O)c2CO)cc(Nc2ccncn2)c1=O,enzyme activity,inhibitor,,1 µM,inhibition,2%
CC(C)(C)c1cc(C=C(C#N)C#N)cc(Br)c1O,enzyme activity,inhibitor,,0.5 µM,remaining activity,100%
COc1ncccc1-c1cnn2ccc(N3CCN(C(=O)OC(C)C)CC3)nc12,binding,,competition with immobilised ligand,1 µM,remaining binding,100%
O=c1[nH]c2ccccc2n1C1CCN(Cc2ccc(-c3[nH]c4cc5ncnc5cc4nc3-c3ccccc3)cc2)CC1,cell-free assay,,,0.5 µM,remaining signal,94.7%
Cn1cncc1[C@](O)(COc1ccc(C#N)cc1-c1ccc(OC(F)(F)F)cc1)c1ccc(C#N)cc1,cell-free assay,,competition with immobilised ligand,1 µM,remaining binding,99%
COc1cc(Nc2ncc(F)c(Nc3ccc4c(n3)NC(=O)C(C)(C)O4)n2)cc(OC)c1OC,binding,,,10 µM,inhibition,17%
N#CC1(c2ccccn2)CCN(Cc2cc(C(=O)O)c(=O)n3ccccc23)CC1,cell-free assay,,competition with immobilised ligand,1 µM,remaining binding,87%
Cn1cc(-c2cc(F)cc(N3CCn4c(cc5c4CCCC5)C3=O)c2CO)cc(Nc2ccc(N3CCN(C4COC4)CC3)cn2)c1=O,enzyme activity,inhibitor,,0.1 µM,inhibition,12%
Nc1ncc(-c2nc(N3CCOCC3)nc(N3CCOCC3)n2)c(C(F)F)n1,binding,,competition with immobilised ligand,10 µM,remaining binding,80%
